Rows were chosen to be rich in hits. Some 0.7% of all compounds tested hit in one or more screens of this group.
CaV13 FRET inh = Primary screen for inhibitors of IQ motif and Ca2+-dependent inactivation inhibitor domain binding in CACNA1D, Förster resonance energy transfer in living cells, …; 340,000 compounds, 0.098% hits; inhibition, % at 12.3 µM; AID 743397; HEK cells, CFP/YFP FRET ICDI-IQ, plate reader, 10 min; percent FRET-ratio fall versus neutral wells;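 active = mean replicate inhibition of at least 30% and at least 1% of replicates passing that level; inconclusive = only one of the two criteria is met; inactive = neither criterion is met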;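 note: 0% = median of the neutral control wells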
Vif imaging = blocks HIV Vif function; HEK293T cells, Vif self-association by quenched fluorescence, imaging, 24 h; inhibition, % at 7.49 µM; 340,000 compounds, 0.35% hits; in the data active = inhibition above about 50%, passing the limit was not always enough; inconclusive = no clear call, values can overlap the other calls; inactive = below about 31%
Glyco luc inh = N-linked glycosylation inhibition | D54 ERlucT glycosylation luciferase reporter, 24 h; percent of 100 nM tunicamycin response | reporter increase, % at 12.5 µM | 360,000 compounds, 0.23% hits;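 active = mean luciferase reporter signal, scaled so untreated is 0 and the glycosylation-blocking control 100, at or above a set limit in every replicate; inconclusive = mean reaches the limit but not every replicate does; inactive = mean below the limit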;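 note: luciferase carries N-glycosylation sites so blocking glycosylation raises the light; 0% = median of neutral control wells and 100% = median of 100 nM tunicamycin wells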
NPR2 activator = GC-B (human) receptor activation; HEK293-GC-B cells, CNP EC30, cGMP TR-FRET; 0% at EC30 CNP, 100% saturating CNP; P20594; activation, % at 10 µM; 370,000 compounds, 0.11% hits;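 active = activation at 10 µM reaching about 35% in either raw or pattern-adjusted values, limit read from the data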
Target sequence (P20594 whole entry, looked up): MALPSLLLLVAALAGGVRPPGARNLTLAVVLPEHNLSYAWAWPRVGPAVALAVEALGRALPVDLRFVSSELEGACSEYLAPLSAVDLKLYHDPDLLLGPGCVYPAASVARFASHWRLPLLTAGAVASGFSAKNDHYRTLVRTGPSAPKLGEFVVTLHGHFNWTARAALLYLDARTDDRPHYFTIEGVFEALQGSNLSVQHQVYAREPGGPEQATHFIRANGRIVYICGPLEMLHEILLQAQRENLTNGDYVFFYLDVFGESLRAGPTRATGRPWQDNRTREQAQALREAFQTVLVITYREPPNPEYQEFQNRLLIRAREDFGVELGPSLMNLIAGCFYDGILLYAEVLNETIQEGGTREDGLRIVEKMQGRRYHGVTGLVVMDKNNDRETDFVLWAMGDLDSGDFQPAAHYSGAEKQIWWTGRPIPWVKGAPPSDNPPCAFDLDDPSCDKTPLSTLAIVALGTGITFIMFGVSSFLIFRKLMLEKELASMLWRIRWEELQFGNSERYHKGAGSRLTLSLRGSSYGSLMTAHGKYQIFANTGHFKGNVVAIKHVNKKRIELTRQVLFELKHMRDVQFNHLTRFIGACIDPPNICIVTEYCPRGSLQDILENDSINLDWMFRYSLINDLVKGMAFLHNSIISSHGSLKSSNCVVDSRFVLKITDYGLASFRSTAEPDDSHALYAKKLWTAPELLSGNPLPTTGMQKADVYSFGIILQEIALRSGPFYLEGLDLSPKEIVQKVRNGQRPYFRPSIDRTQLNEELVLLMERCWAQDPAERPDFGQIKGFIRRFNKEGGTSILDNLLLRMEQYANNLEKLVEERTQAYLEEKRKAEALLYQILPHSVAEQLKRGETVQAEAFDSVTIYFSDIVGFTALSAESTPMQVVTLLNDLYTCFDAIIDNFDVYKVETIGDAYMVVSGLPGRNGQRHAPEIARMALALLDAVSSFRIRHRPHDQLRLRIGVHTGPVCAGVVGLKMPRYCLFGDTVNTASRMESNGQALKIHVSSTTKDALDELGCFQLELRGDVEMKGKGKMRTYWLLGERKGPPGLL
Xi reactivation = X-chromosome reactivation activator | XiGFP mouse fibroblasts, % GFP-positive cells imaging, 3 d; cells co-treated with 5-aza-dC sensitizer; scaled so ellipticine positive control = 100% | activation, % at 7.58 µM | 360,000 compounds, 0.055% hits | AID 743238;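 active = mean normalized replicate activation at least 10% and every replicate at or above 10%; inconclusive = only one of the two criteria met; inactive = mean below 10% and not all replicates reach 10%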;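 note: 0% = median of on-plate neutral control wells and 100% = ellipticine 6 µM median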
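assay system = SV40-immortalized XiGFP fibroblast cells, line 68-5-11 | buffer or medium = DMEM plus 5-aza-dC sensitizer | doses = single-point pinned compound dosing | times = 3-day compound exposure, then 15 min fixation at room temperature | benchmarks = positive control ellipticine, 6 µM final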
GC-A act = GC-A (human) enzyme activation | HEK293 GC-A cells, cGMP TR-FRET, EC30 ANP; 0% at EC30 ANP, 100% saturating ANP | activation, % at 10 µM | 370,000 compounds, 0.14% hits | AID 1671463; in the data active = activation above about 40%
The depositor's hits bear a star; ? = inconclusive; · = no result given; + = active, no number.

SMILES	CaV13 FRET inh	Vif imaging	Glyco luc inh	NPR2 activator	Xi reactivation	GC-A act
COc1ccc(S(=O)(=O)N(C)C[C@H]2Oc3ccc(NC(=O)Nc4cccc5ccccc45)cc3C(=O)N([C@H](C)CO)C[C@H]2C)cc1	·	·	·	·	1	·
c1ccc(Nc2cccc3ccccc23)cc1	·	2	3	-2	·	6
Nc1c(N(CCC2=CCCCC2)C(=O)COc2ccc(F)cc2)c(=O)[nH]c(=O)n1Cc1ccccc1	·	19	55*	·	·	·
COc1ccccc1CC(=O)Nc1ccon1	-2	56*	1	-2	0	-1
CCCCNC(=O)c1cc(-c2ccc(F)cc2)on1	-6	9	37*	-15	·	17
COc1ccc2c(c1)OC[C@H]1[C@H]2N2C(=O)c3cc(Cl)ccc3NC(=O)[C@@]2(C)[C@H]1c1ccccc1	·	-4	21	·	·	·
Cc1cc(C(=O)Nc2cccc3c2O[C@H](CN(C)S(C)(=O)=O)[C@@H](C)CN([C@H](C)CO)C3=O)n(C)n1	·	·	·	·	-1	·
COC(=O)[C@@H]1[C@@H](CO)[C@@H]2Cn3c(cccc3=O)[C@@H]2N1C(=O)C1CCCCC1	·	·	·	·	0	·
COc1ccc(-c2oc(=O)c3cc(OC)c(OC)cc3c2/C=C/c2ccc(OC(C)=O)cc2)cc1	-9	15	0	5	0	5
COc1ccc(-c2nc3c(C(=O)NCCN(C)C)cccc3c3ccccc23)cc1	-14	0	37*	-11	0	-23
CCN1c2ccccc2NC2C1C(C(C)=O)C(=O)N2c1ccc(Cl)cc1 (stereo not drawn)	-7	+	-2	·	·	·
Cc1c(Cl)ccc2sc(NC(=O)CN3C(=O)c4ccccc4C3=O)nc12	-4	·	1	-4	1	11
COc1cc(-c2noc(C)c2/C=C/c2ccc(OC(C)=O)cc2)cc(OC)c1OC	-5	1	27*	-21	0	-2
O=C(NNC(=O)c1cc2ccccc2oc1=O)c1ccccc1	-4	79*	-1	0	0	-3
Cc1nc2ncccn2c1-c1csc(Nc2cccc(C(=O)O)c2)n1	-4	0	1	2	0	1
CC(C)NC(=O)NCC[C@H]1CC[C@@H](NS(=O)(=O)c2ccccc2)[C@@H](CO)O1	·	·	·	·	0	·
COc1ccc(CCN2C(=O)c3cccnc3C2=O)cc1OC	·	56*	1	-2	·	2
C=CCn1c(SCC(=O)c2ccc(O)c(O)c2)nnc1-c1ccccc1OC	-7	54*	-4	-2	1	-3
O=C(C[C@@H]1C[C@H]2c3cc(NC(=O)C4CCC4)ccc3O[C@H]2[C@H](CO)O1)NCc1cccnc1	·	·	·	·	0	·
COc1ccc(S(=O)(=O)Nc2ccc3c(c2)CC(=O)N([C@@H](C)CO)C[C@@H](C)[C@H](CN(C)C(=O)Nc2cccc4ccccc24)O3)cc1	·	·	·	·	0	·
CC#CCN1c2ccccc2[C@]23C[C@@H](C(=O)OC)N(C(=O)c4ccco4)C2=NC(C(=O)OC)=C(C(=O)OC)[C@H]13	-10	·	16	-15	0	-6
C[C@@H]1CN([C@H](C)CO)C(=O)Cc2cc(NS(C)(=O)=O)ccc2O[C@H]1CN(C)S(=O)(=O)c1cn(C)cn1	·	·	·	·	0	·
CC(C)NC(=O)N(C)C[C@H]1Oc2ccc(N(C)C)cc2C(=O)N(C)C[C@@H]1C	·	·	·	·	0	·
CC(C)CNc1ncnc2c1sc1nc(N3CCOCC3)c3c(c12)CC(C)(C)OC3	·	7	1	39*	·	42*
COc1ccc2c3c([nH]c2c1)[C@H](CO)N(CC1CCOCC1)CC31CN(C(=O)C2CC2)C1	·	·	·	·	0	·
SMILES	CaV13 FRET inh	Vif imaging	Glyco luc inh	NPR2 activator	Xi reactivation	GC-A act
CC1=CC(C)[C@H](/C=N/n2c(=O)[nH]c3c([nH]c4ccc(C)cc43)c2=O)C(C)C1 (stereo partly drawn)	3	0	60*	1	0	-4
CCCC(=O)Nc1ccc2c(c1)C(=O)N(C)C[C@H](OC)[C@@H](C)CN(C(=O)C1CCCC1)[C@H](C)CO2	·	·	·	·	1	·
O=C(CN(C(=O)c1csnn1)c1ccc(F)cc1)NCc1ccc2c(c1)OCO2	-3	75*	-1	-6	0	5
Cc1cccc(NC(=O)/C=C/c2ccc([N+](=O)[O-])s2)c1	-2	·	-17	-2	81*	3
COc1cc(/C=N/N2C(=O)CSC2=S)ccc1O	-9	1	1	-4	·	-5
O=C(O)c1ccc(S(=O)(=O)c2ccc3c(c2)C(=O)N(c2ccc(Br)cc2)C3=O)cc1	-3	66*	0	-4	0	5
Cc1ccc(S(=O)(=O)Nc2ccc3c(c2)C(=O)N([C@H](C)CO)C[C@H](C)[C@@H](CN(C)C(=O)Nc2c(C)noc2C)OCCCC[C@H](C)O3)cc1	·	·	·	·	0	·
NNC(=O)c1sc(-c2ccc(Cl)cc2)cc1N	-5	14	0	-4	19*	24
O=C(C[C@@H]1C=C[C@@H](NC(=O)Nc2cc(F)ccc2F)[C@@H](CO)O1)NCc1ccc2c(c1)OCO2	·	·	·	·	0	·
C=CCSc1nnc2nc3c(nn12)c1cc(C)ccc1n3CC=C	-3	29	-16	51*	·	50*
Cn1c(=O)c2[nH]c(-c3ccc(S(=O)(=O)O)cc3)nc2n(C)c1=O	-7	-3	4	1	23*	4
C[C@H](CO)N1C[C@H](C)[C@H](CN(C)Cc2ccccc2)OCCCC[C@H](C)Oc2ccc(NS(=O)(=O)c3ccc(Cl)cc3)cc2C1=O	·	·	·	·	0	·
O=C(COC(=O)c1cc(S(=O)(=O)N2CCCCC2)ccc1N1CCOCC1)c1ccccc1Cl	64*	-8	1	13	0	0
O=C(COc1ccc(S(=O)(=O)N2CCOCC2)cc1)NC1CCCC1	·	24	2	-2	·	-2
CCOC(=O)CC(=O)CSc1ncnc2c1oc1ccccc12	·	57*	1	0	·	2
CCCCCCC(=O)N(O)C1CC(=O)N(c2ccc(Br)cc2)C1=O (stereo not drawn)	-6	4	68*	-5	·	10
C[C@H](CO)N1C[C@H](C)[C@@H](CN(C)C(=O)C2CCC2)Oc2cc(-c3cccnc3)ccc2S1(=O)=O	·	·	·	·	0	·
